M4 ag = agonists of human muscarinic M4 receptor (CHRM4); CHO-K1 hM4/Gqi5, Fluo-8 calcium fluorescence; vehicle 0%, full acetylcholine response 100%; activation, % at 3 µM; 0.14% of 360,000 active;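 active = activation above the run mean over all test wells plus 3 SD, cut at about 32% in these data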;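 note: peak over basal fluorescence ratio per well then scaled between controls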
Target sequence (P08173 whole entry, looked up): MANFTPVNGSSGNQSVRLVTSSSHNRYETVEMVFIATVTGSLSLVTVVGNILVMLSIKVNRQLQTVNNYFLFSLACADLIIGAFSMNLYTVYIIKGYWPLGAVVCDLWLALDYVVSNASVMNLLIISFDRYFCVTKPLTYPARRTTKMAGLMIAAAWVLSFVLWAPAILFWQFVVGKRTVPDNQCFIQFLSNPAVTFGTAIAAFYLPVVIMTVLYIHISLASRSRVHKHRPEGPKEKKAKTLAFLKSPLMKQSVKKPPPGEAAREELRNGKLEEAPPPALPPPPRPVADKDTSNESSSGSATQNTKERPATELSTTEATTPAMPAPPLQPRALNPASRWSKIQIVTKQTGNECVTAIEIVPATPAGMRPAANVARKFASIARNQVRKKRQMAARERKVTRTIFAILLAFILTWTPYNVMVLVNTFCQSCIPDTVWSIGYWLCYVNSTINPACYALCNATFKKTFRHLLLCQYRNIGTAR
CHRM5 PAM = positive allosteric modulators of human muscarinic M5 receptor; P08912; CHO-K1 hM5, Fluo-8 calcium, ACh EC20 PAM; 0% = ACh EC20, 100% = ACh EC100; activation, % at 3 µM; 0.3% of 360,000 active; AID 624038;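 active = activation above the run cutoff, the mean activation of all test compounds plus 3 SD, cut at about 18% in these data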
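system = human M5 receptor in CHO-K1 cells | compound = one concentration, 3 µM final (nominal) | schedule = Post-acetylcholine fluorescence recording 140 s | signal = Fluo-8 calcium dye fluorescence, kinetic read | benchmarks = low control EC20 acetylcholine (0%), high control EC100 acetylcholine (100%) | repeats = singlicate, one well per test compound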
CHRM5 agonist = agonists of human muscarinic M5 receptor (CHRM5); CHO-K1 hM5 cells, Fluo-8 calcium fluorescence; 0% DMSO wells, 100% maximal acetylcholine response; activation, % at 3 µM; 0.19% of 360,000 active; AID 624037; P08912;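 active = activation above the run's mean over test compounds plus 3 SD, cut at about 23% in these data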;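 note: signal is peak over basal fluorescence ratio across the kinetic read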
M4 PAM = CHRM4 positive allosteric modulation. CHO-K1 hM4/Gqi5, Fluo-8 calcium fluorescence, ACh EC20; 0% = ACh EC20, 100% = maximal ACh. activation, % at 3 µM. 0.4% of 360,000 active;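 active = activation above its plate's cutoff, the mean activation of sample wells plus 3 SD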
CHRM5 antagonist = CHRM5 antagonism in calcium assay; P08912; CHO-hM5 cells, Fluo-8 calcium fluorescence, ACh EC80; inhibition, % at 3 µM; 0.59% of 360,000 active; AID 624040;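 active = inhibition above a per-plate cutoff, the mean of that plate's test compounds plus 3 SD, cut at about 27% in these data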
CHRM4 antagonist = CHRM4 antagonism in calcium assay | P08173 | CHO-hM4 cells, ACh EC80, Fluo-8 calcium fluorescence | inhibition, % at 3 µM | 0.73% of 360,000 active;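 active = inhibition above its plate's cutoff, the mean inhibition of sample wells plus 3 SD, cut at about 27% in these data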
Large screens that a line does not name were inactive. An excerpt weighted towards active compounds, which were near 1.8% of everything screened.

COC(=O)NC(=C(Cl)Cl)P(=O)(c1ccccc1)c1ccccc1	M4 PAM 31
CCOC(=O)[C@]12Cc3cc(OC)ccc3[C@H]1N(C1CCCCC1)C(=O)c1ccccc12	none
c1cc2c(cc1CCNC1C3CC4CC(C3)CC1C4)OCO2 (stereo unspecified)	none
COC(=O)C1=C(c2cccc(C#N)c2)C[C@@H]2CC[C@H]1N2C(=O)N1CCCC1	none
O=CC(Br)P(=O)(N1CCOCC1)N1CCOCC1 (stereo unspecified)	none
CC12C=CC(=O)CC1CCC1C2CCC2(C)C(O)C(O)CC12 (stereo unspecified)	CHRM5 antagonist 35
CCOc1ccccc1CN1C2CCC1CC(c1ccc(C)cc1)C2 (stereo unspecified)	none
O=[N+]([O-])c1ccc(N2CCCCC2)c2ncccc12	none
O=C(c1cccc(Cl)c1)C1CCCN(Cc2cccc3cnccc23)C1 (stereo unspecified)	none
O=[N+]([O-])c1ccc(N2CCCCCC2)c2nonc12	M4 ag 144, CHRM5 agonist 545, CHRM5 antagonist 58, CHRM4 antagonist 38
COc1ccc(N2C(=O)/C(=C/c3ccc(C)o3)C(=O)NC2=S)c(OC)c1	none
O=C(c1ccc(Cl)cc1)C1CCCN(Cc2cccc3cnccc23)C1 (stereo unspecified)	CHRM5 antagonist 48, CHRM4 antagonist 48
O=C(c1ccc(Cl)cc1)C1CCCN(Cc2ccc3c(c2)OCCO3)C1 (stereo unspecified)	none
CC(C)C(=O)c1cn(Cc2ccc(C#N)cc2)c2ccccc12	none
Cc1nc2ccccc2c(=O)n1-c1ccc(Cl)cc1[N+](=O)[O-]	none
NC(Cc1ccccc1)c1nn[nH]n1 (stereo unspecified)	CHRM5 antagonist 30
NC(Cc1ccccc1)Cc1ccccc1	none
Cn1nnc(CC[N+](C)(C)C)n1	CHRM5 agonist 76, CHRM5 antagonist 65
O=C(Cc1ccccc1)N1CCN(Cc2cccc(Cl)c2)CC1	none
O=C(Cc1ccccc1)N1CCN(Cc2ccc(Cl)cc2)CC1	CHRM5 PAM 22
COc1ccc(CNC(=O)C(NC(C)=O)C(C)C)cc1OC (stereo unspecified)	none
CCOC(=O)[C@]12Cc3cc(Cl)ccc3[C@H]1N(C1CCCCC1)C(=O)c1ccccc12	CHRM5 agonist 24, CHRM4 antagonist 30
O=c1[nH]c2ccccc2n1C1CCN(C(c2ccccc2OC(F)(F)F)c2nnnn2-c2ccc3c(c2)OCCO3)CC1 (stereo unspecified)	none
O=[N+]([O-])c1ccc(N2CCCNCC2)c2ncccc12	CHRM5 antagonist 29, CHRM4 antagonist 27
O=[N+]([O-])NC1=NCN(Cc2ccco2)CN1Cc1ccco1	CHRM5 PAM 19
CC(=O)c1cn(Cc2ccc(C#N)cc2)c2ccccc12	CHRM5 antagonist 42
COC(=O)C1=C(c2ccc(C(C)=O)cc2)C[C@@H]2CC[C@H]1N2C(=O)NC1Cc2ccccc2C1	none
O=C(c1ccc(Cl)cc1)C1CCCN(Cc2ccc3ncccc3c2)C1 (stereo unspecified)	CHRM4 antagonist 28
CC1CCC(NCCc2ccc3c(c2)OCO3)CC1 (stereo unspecified)	CHRM4 antagonist 32
CN1C(=O)c2ccccc2NC(=O)[C@]12O[C@@H]2c1ccccc1	none
CP(=O)(O)CN1CCCCC1	none
CN1CN=C(N[N+](=O)[O-])N(Cc2ccco2)C1	none
N#CC12CC(=O)N1Cc1cnnn1-c1ccccc12 (stereo unspecified)	none
C=CCC1(Nc2ccccc2)CC(C)N(C)CC1C (stereo unspecified)	CHRM5 antagonist 52, CHRM4 antagonist 49
Cc1nn(Cc2ccccc2)c(C)c1C(=O)O	none
O=C(CCCN1CCC(n2c(=O)[nH]c3ccccc32)CC1)c1ccc(F)cc1	CHRM4 antagonist 27
Oc1cc(O)cc(/C=C/c2ccc(O)cc2O)c1	none

Screening data as filed in PubChem.
